Results published in ChEMBL document CHEMBL3865824, “New (E)-1-alkyl-1H-benzo[d]imidazol-2-yl)methylene)indolin-2-ones: Synthesis, in vitro cytotoxicity evaluation and apoptosis inducing studies” (Eur J Med Chem, 2016).
Active and inactive are the calls of the source. No cut-off for these calls is given here.

Key:
MDA-MB-231 [1] = assay: Inhibition of F-actin polymerization in human MDA-MB-231 cells assessed as decrease in protein extension at 1 to 4 uM after 12 hrs by rhodamine-phalloidin/hoechst […]-dual staining based confocal microscopic analysis; format: cell-based
In short: (§1)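 MDA-MB-231 cells (1×10^6/well) were grown on coverslips for 24 h, then exposed 12 h to 1, 2 and 4 μM. After a PBS wash and fixation in 4% paraformaldehyde, F-actin was stained with rhodamine-phalloidin and nuclei with Hoechst […]. Slides were mounted in anti-fade reagent and imaged by confocal microscopy (20× objective).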

MDA-MB-231 [2] = assay: Induction of apoptosis in human MDA-MB-231 cells assessed as formation of horse-shoe shaped nuclei at 1 to 4 uM after 24 hrs by DAPI dye-based fluorescent microscopic analysis; format: functional, cell-based
In short: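 MDA-MB-231 grown at 1×10^6 cells/well in 6-well plates and treated at 1.0, 2.0 or 4.0 µM for 24 h, with untreated controls. Cells washed twice with PBS, fixed in 4% paraformaldehyde and stained with 10 µg/mL DAPI. Nuclei examined by fluorescence microscopy (excitation 359 nm, emission 461 nm) at 200×.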

MDA-MB-231 [3] = assay: Induction of apoptosis in human MDA-MB-231 cells assessed as cell shrinkage at 1 to 4 uM after 24 hrs by phase contrast microscopic analysis; format: functional, cell-based
In short: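 MDA-MB-231 treated at 1, 2 or 4 µM for 24 h. Morphology examined and photographed by phase contrast microscopy against untreated control cells.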

MDA-MB-231 [4] = assay: Induction of apoptosis in human MDA-MB-231 cells assessed as necrotic cells at 1 uM after 24 hrs by Annexin V-FITC/propidium iodide-staining based FACS analysis (reference value: 2.8 %); format: functional
MDA-MB-231 [5] = assay: Induction of apoptosis in human MDA-MB-231 cells assessed as formation of horse-shoe shaped nuclei at 2 uM after 24 hrs by AO/EB-dual staining based fluorescent microscopic analysis; format: functional, cell-based
In short: (§2)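 MDA-MB-231 plated at 1×10^6 cells/mL and treated at 1, 2 or 4 µM, with a DMSO control. Incubation time is given as 48 h in the methods and 24 h in the figure legend. AO and EB added at 10 µg/mL each. Cells viewed within 10 min by fluorescence microscopy (excitation 488 nm, emission 550 nm) at 200×.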

[6] = Cytotoxicity against human BT549 cells assessed as reduction in cell viability after 48 hrs by MTT assay; format: functional, cell-based; settings: BT-549, 48 h
In short: (§3)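 Cells grown in DMEM or MEM with 10% FBS at 37 °C, 5% CO2. Seeded at 1×10^4 cells/well, incubated 48 h, then exposed to compound for 48 h with vehicle control. MTT (5 mg/mL stock) added for 4 h; formazan dissolved in DMSO, absorbance read at 570 nm. Preliminary screen at 50 µM. Compounds giving >50% inhibition were tested for dose-response curves; IC50 derived by linear regression of % inhibition versus concentration. Mean of three independent experiments in triplicate.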

[7] = Cell cycle arrest in human MDA-MB-231 cells assessed as accumulation at G0/G1 phase at 1 uM after 24 hrs by propidium iodide staining based FACS analysis (reference value: 50.4 %); format: functional
In short: (§4)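 MDA-MB-231 at 1×10^6 cells/well treated with 1, 2 or 4 µM for 24 h, with a DMSO control. Cells harvested by trypsin, washed with PBS and fixed in 70% ethanol for 30 min at 4 °C. Stained 15 min at room temperature in the dark with PI buffer containing Triton X and DNase-free RNase A. Analysed by flow cytometry; G0/G1, S and G2/M fractions quantified.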

MDA-MB-231 [8] = assay: Induction of apoptosis in human MDA-MB-231 cells assessed as necrotic cells at 4 uM after 24 hrs by Annexin V-FITC/propidium iodide-staining based FACS analysis (reference value: 2.8 %); format: functional
[9] = Cell cycle arrest in human MDA-MB-231 cells assessed as after 24 hrs by propidium iodide staining based FACS analysis
MDA-MB-231 [10] = assay: Induction of apoptosis in human MDA-MB-231 cells assessed as formation of condensed chromatin at 1 uM after 24 hrs by AO/EB-dual staining based fluorescent microscopic analysis; format: functional, cell-based; in short: as §2
MDA-MB-231 [11] = assay: Induction of apoptosis in human MDA-MB-231 cells assessed as viable cells at 1 uM after 24 hrs by Annexin V-FITC/propidium iodide-staining based FACS analysis (reference value: 89.5 %); format: functional; settings: MDA-MB-231, 24 h, read-out: Activity
[12] = Cytotoxicity against human MDA-MB-231 cells assessed as reduction in cell viability after 48 hrs by MTT assay; format: functional, cell-based; settings: MDA-MB-231, 48 h; in short: as §3
[13] = Cytotoxicity against human MCF7 cells assessed as reduction in cell viability after 48 hrs by MTT assay; format: functional, cell-based; settings: MCF7, 48 h; in short: as §3
MDA-MB-231 [14] = assay: Induction of apoptosis in human MDA-MB-231 cells assessed as early apoptotic cells at 1 uM after 24 hrs by Annexin V-FITC/propidium iodide-staining based FACS analysis (reference value: 4.1 %); format: functional
MDA-MB-231 [15] = assay: Induction of apoptosis in human MDA-MB-231 cells assessed as loss of mitochondrial membrane potential at 4 uM after 24 hrs by rhodamine-123 -based spectrofluorometric analysis relative to control; format: functional
In short: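 MDA-MB-231 cells were plated at 5×10^5 cells/mL in 6-well plates, left to adhere overnight, then treated 24 h at 1, 2 and 4 μM. Cells were trypsinized, washed in PBS and loaded with rhodamine-123 (10 μg/mL) in PBS for 30 min at room temperature. After two PBS washes, fluorescence was read by spectrofluorometer (ex 480/em 530 nm). Loss is expressed against control; three independent experiments in triplicate.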

MDA-MB-231 [16] = assay: Induction of apoptosis in human MDA-MB-231 cells assessed as increase in caspase-3 expression after 24 hrs by Western blot analysis; format: functional, cell-based
In short: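 MDA-MB-231 treated at 1, 2 or 4 µM for 24 h. Whole-cell extracts prepared in RIPA buffer. Blots probed with rabbit anti-caspase-3, anti-Bcl2 and anti-β-actin (1:1000) and anti-Bax (1:500), then HRP secondaries and ECL detection. Membranes stripped and reprobed. Bands quantified by densitometry as fold change versus control. Mean ± SEM, n=3.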

MDA-MB-231 [17] = assay: Inhibition of F-actin polymerization in human MDA-MB-231 cells assessed as disruption of stress fibres at 1 to 4 uM after 12 hrs by rhodamine-phalloidin/hoechst […]-dual staining based confocal microscopic analysis; format: cell-based; in short: as §1
[18] = Cytotoxicity against human A549 cells assessed as growth inhibition at 50 uM after 48 hrs by MTT assay relative to control; format: functional; settings: A549, 48 h, read-out: GI; in short: as §3
[19] = Cytotoxicity against HGC cells assessed as reduction in cell viability after 48 hrs by MTT assay; format: functional, cell-based; settings: Homo sapiens; in short: as §3
[20] = Cytotoxicity against human DU145 cells assessed as growth inhibition at 50 uM after 48 hrs by MTT assay relative to control; format: functional; settings: DU-145, 48 h, read-out: GI; in short: as §3
[21] = Cell cycle arrest in human MDA-MB-231 cells assessed as accumulation at S phase at 1 uM after 24 hrs by propidium iodide staining based FACS analysis (reference value: 24.6 %); format: functional; in short: as §4

Q: Which inhibition (MDA-MB-231 [1]) does the source give for `CC(C)n1c(/C=C2/C(=O)Nc3ccc(Br)cc32)nc2ccccc21` here?
A: The inhibition was “Active”.

Q: And the Activity (MDA-MB-231 [2])?
A: The Activity was “Active”.

Q: And the Activity (MDA-MB-231 [3])?
A: The Activity was “Active”.

Q: And the Activity (MDA-MB-231 [4])?
A: Its Activity is 3.4%.

Q: And the Activity (MDA-MB-231 [5])?
A: Its Activity is “Active”.

Q: What about the IC50 [6] of the same compound?
A: Its IC50 is 13.7 µM.

Q: And the Activity [7]?
A: The Activity was 57.2%.

Q: And the Activity (MDA-MB-231 [8])?
A: Its Activity is 4.2%.

Q: What about the Activity [9] of the same compound?
A: Its Activity is “Dose-dependent effect”.

Q: What about the Activity (MDA-MB-231 [10]) of the same compound?
A: Its Activity is “Active”.

Q: And the viability at 1 µM (MDA-MB-231 [11])?
A: The viability at 1 µM was 83.3%.

Q: What about the IC50 [12] of the same compound?
A: The IC50 was 3.26 µM.

Q: And the IC50 [13]?
A: The IC50 was 14.9 µM.

Q: And the Activity (MDA-MB-231 [14])?
A: The Activity was 8.6%.

Q: What about the Activity (MDA-MB-231 [15]) of the same compound?
A: The Activity was 38.5%.

Q: What about the Activity (MDA-MB-231 [16]) of the same compound?
A: Its Activity is “Dose-dependent effect”.

Q: And the inhibition (MDA-MB-231 [17])?
A: Its inhibition is “Active”.

Q: What about the inhibition of growth at 50 µM [18] of the same compound?
A: Its inhibition of growth at 50 µM is over 50%.

Q: And the IC50 [19]?
A: The IC50 was 12.4 µM.

Q: What about the inhibition of growth at 50 µM [20] of the same compound?
A: The inhibition of growth at 50 µM was over 50%.

Q: And the Activity [21]?
A: Its Activity is 20.8%.
